Bioassay records (PubChem BioAssay)
Compounds with a hit are over-represented: about 1.8% of the library has one in this group of screens.
proCasp3 act – activators of human procaspase-3; actives 0.11% (n = 330,000); P42574; recombinant procaspase-3 D3A, Ac-DEVD-pNA absorbance 405 nm; activation, % at 8.5 µM; AID 463141;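 active = activation above the mean of all tested compounds plus 3 SD, cut at about 21% in these data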;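 note: 0% = DMSO alone and 100% = DMSO wells spiked with extra 5 µM PC-3 D3A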
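Test system: Procaspase-3 D3A mutant, all three cleavage aspartates alanine | Dosing: Single dose, 8.5 µM nominal compound, 0.8% DMSO | Schedule: 1 h preincubation, 2 h reaction | Technique: 405 nm absorbance of p-nitroaniline, reads at 0 and 120 min | Repeats: One well per compound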
Apaf-1 inh – blocks human Apaf-1 apoptosome activity; O14727; reconstituted apoptosome caspase-3 activity, DEVD-Rh110 fluorescence; inhibition, % at 20 µM; actives 0.71% (n = 330,000); active = inhibition of at least 40% at 20 µM;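 note: plate controls were DMSO wells for no effect and DEVD-CHO caspase inhibitor wells for full effect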
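Material: reconstituted apoptosome with Apaf-1, cytochrome c, caspase-9, procaspase-3, dATP / Buffer or medium: pH 7.5 Hepes buffer with CHAPS, BSA, DTT / Also added: cytochrome c with DEVD-Rh110 / Schedule: compound with Apaf-1, dATP, procaspase-3 30 min, then 50 min reaction, room temperature / Technique: rhodamine 110 fluorescence at Ex 480/Em 540 nm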
EBNA-1 inh – blocks EBNA-1 binding to DNA | inhibition, % at 14.8 µM | EBNA-1 DNA binding, fluorescence polarization | actives 0.34% (n = 300,000); in the data active = inhibition above about 28%
ZTA DNA inh – counter-screen for EBNA-1 inhibitors: inhibitors of Epstein-Barr virus ZTA; P03206; ZTA-DNA binding, fluorescence polarization; inhibition, % at 11 µM; actives 0.15% (n = 320,000); AID 2234; in the data active = inhibition above about 33%
GSTO1 counter – counter-screen for RBBP9 inhibitors: inhibitors of human GSTO1 | P78417 | recombinant GSTO1, activity-based probe fluorescence polarization | inhibition, % at 5.96 µM | actives 1.1% (n = 300,000);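 active = inhibition above the campaign mean inhibition plus 3 SD, cut at about 35% in these data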;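 note: 0% = GSTO1-1 with DMSO and 100% = wells lacking GSTO1-1 enzyme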
proCasp7 act – counter-screen: procaspase-7 (human) activation. P55210. activation, % at 8.5 µM. recombinant procaspase-7, Ac-DEVD-pNA absorbance 405 nm; D23A/D198A/D206A triple mutant, cannot self-cleave; scale: DMSO 0, 5 µM enzyme 100. actives 0.093% (n = 330,000);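 active = percent activation above the screen-wide mean plus 3 SD, cut at about 25% in these data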
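Test system: Procaspase-7 triple mutant (PC-7 D3A). Also added: Ac-DEVD-pNA substrate, 400 µM as added. Schedule: 1 h enzyme–compound preincubation and 2 h substrate reaction, both 25 °C. Signal: p-Nitroaniline absorbance at 405 nm, read at 0 and 120 min. Control set: low DMSO alone, high DMSO plus 5 µM PC-7.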
* marks the source's active call; other numbers are inactive results.

Cc1ccc(-c2csc(/C(C#N)=C/Nc3ccc4c(c3)OCCO4)n2)cc1 was read as proCasp3 act 9, Apaf-1 inh -9, EBNA-1 inh 7, ZTA DNA inh 3, GSTO1 counter -1 and proCasp7 act 9.
Screening CCc1cc(C(=O)N(C)CC(=O)N(CC(C)C)c2c(N)n(CC(C)C)c(=O)[nH]c2=O)sc1C returned proCasp3 act 4, Apaf-1 inh -1, EBNA-1 inh 9, ZTA DNA inh 3, GSTO1 counter 5 and proCasp7 act 6.
CC(NC(=O)COC(=O)c1ccc([N+](=O)[O-])s1)c1ccccc1 (configuration not stated) was read as proCasp3 act 3, Apaf-1 inh 7, EBNA-1 inh 11, ZTA DNA inh -12, GSTO1 counter 44* and proCasp7 act -14.
For O=c1[nH][nH]c(-c2ccccc2O)c1C(C[N+](=O)[O-])c1cccc(Cl)c1 (configuration not stated) the results were proCasp3 act -10, Apaf-1 inh 7, EBNA-1 inh 11, ZTA DNA inh -5, GSTO1 counter 36* and proCasp7 act -14.
`O=C(O)c1cc(Nc2cc(Cl)c3nonc3c2[N+](=O)[O-])ccc1O` gave proCasp3 act -19, Apaf-1 inh 16, EBNA-1 inh -26, ZTA DNA inh -5, GSTO1 counter 36* and proCasp7 act -16.
For O=C1C(Cl)=C(N2CCCC2)C(=O)N1c1ccc(F)cc1 the results were proCasp3 act -18, Apaf-1 inh -8, EBNA-1 inh 7, ZTA DNA inh 22, GSTO1 counter 35* and proCasp7 act -10.
`Cc1nc(C)n(CC(C)C(=O)N2CCN(S(=O)(=O)c3ccccc3)CC2)n1` (configuration not stated) gave proCasp3 act -5, Apaf-1 inh 3, EBNA-1 inh 1, ZTA DNA inh 8, GSTO1 counter -4 and proCasp7 act -3.
`CC(=O)Nc1ccc2c(c1)C(=O)c1ccccc1C2=O` gave proCasp3 act -1, Apaf-1 inh 2, EBNA-1 inh 11, ZTA DNA inh -2, GSTO1 counter 4 and proCasp7 act -2.
For C=CCNC(=O)C(=O)Nc1cc2c3c(c1)CCC(=O)N3CCC2 the results were proCasp3 act 4, Apaf-1 inh 6, EBNA-1 inh 0, ZTA DNA inh -2, GSTO1 counter 4 and proCasp7 act -9.
Cc1cccn2c(=O)nc(SCC(=O)NCCc3ccccc3)nc12 was read as proCasp3 act 1, Apaf-1 inh 4, EBNA-1 inh 4, ZTA DNA inh -8, GSTO1 counter 11 and proCasp7 act 0.
For CC1=NN(c2ccccc2)C(=O)C1C=Nc1ccc(N(C)C)cc1 (configuration not stated) the results were proCasp3 act -16, Apaf-1 inh 38, EBNA-1 inh 82*, ZTA DNA inh active, GSTO1 counter 63* and proCasp7 act -22.
For Nc1cc(C(=O)O)c(N)c2c1C(=O)c1ccccc1C2=O the results were proCasp3 act -3, Apaf-1 inh 30, EBNA-1 inh 146*, ZTA DNA inh active, GSTO1 counter 29 and proCasp7 act -9.
For Cc1cccc(NCCC(=O)c2ccc(Br)cc2)c1 the results were proCasp3 act -17, Apaf-1 inh 14, EBNA-1 inh -3, ZTA DNA inh -11, GSTO1 counter -4 and proCasp7 act -7.
Screening c1ccc2c(c1)nnn1c3ccccc3nc21 returned proCasp3 act 2, Apaf-1 inh 7, EBNA-1 inh -3, ZTA DNA inh -11, GSTO1 counter 6 and proCasp7 act 11.
Screening COC(=O)CNC(=O)C1Nc2ccccc2C2C=CCC12 (configuration not stated) returned proCasp3 act 3, Apaf-1 inh 12, EBNA-1 inh 0, ZTA DNA inh 11, GSTO1 counter 43* and proCasp7 act -10.
`CCOC(=O)c1sc(/N=C/c2c(O)ccc3ccccc23)cc1C` gave proCasp3 act -1, Apaf-1 inh 10, EBNA-1 inh 2, ZTA DNA inh 0, GSTO1 counter 39* and proCasp7 act -5.
`C#CCOCCOCCOCCNc1nc(N2CCN(C(=O)[C@H]([C@@H](C)CC)n3cc([C@@H](N)CC(C)C)nn3)CC2)nc(N2CCN(C(=O)[C@H](Cc3cc4ccccc4[nH]3)n3cc([C@@H](N)C(C)CC)nn3)CC2)n1` (some centres not stated) gave Apaf-1 inh 30.
O=C(/C=C/c1ccco1)NC(=S)Nc1ccc(N2CCCC2)cc1 was read as proCasp3 act -14, Apaf-1 inh 11, EBNA-1 inh 3, ZTA DNA inh -3, GSTO1 counter 50* and proCasp7 act -14.
For Cc1ccc(NC(=O)COC(=O)Cc2c[nH]c3ccccc23)cc1F the results were Apaf-1 inh 21.
O=C1c2ccccc2C(=O)N1Cc1nc2ccccc2c(=O)n1CCCN1CCOCC1 was read as proCasp3 act -7, Apaf-1 inh 15, EBNA-1 inh -10, ZTA DNA inh -4, GSTO1 counter -4 and proCasp7 act 16.
`CN(CC(=O)Nc1ccccc1C(F)(F)F)C(=O)C1CC1` gave proCasp3 act 7, Apaf-1 inh -12, ZTA DNA inh 17 and proCasp7 act 4.
`Cc1ccc(NC(=O)COC(=O)c2ccc([N+](=O)[O-])s2)c(C)c1` gave proCasp3 act 3, Apaf-1 inh 6, EBNA-1 inh 2, ZTA DNA inh 9, GSTO1 counter 35* and proCasp7 act 1.
Cc1ccc(C(NC(=O)N2CCOCC2)=C(Cl)Cl)cc1F was read as proCasp3 act -4, Apaf-1 inh 1, EBNA-1 inh 17, ZTA DNA inh -6, GSTO1 counter 36* and proCasp7 act 5.
For CC(=O)NN1C(=O)c2ccc3c4c(ccc(c24)C1=O)C(=O)N(NC(C)=O)C3=O the results were proCasp3 act 0, Apaf-1 inh 22, EBNA-1 inh -22, ZTA DNA inh -11, GSTO1 counter 37* and proCasp7 act 15.
For Oc1ccc(O)cc1 the results were proCasp3 act -6, EBNA-1 inh 7, ZTA DNA inh 6, GSTO1 counter 56* and proCasp7 act -8.
Screening CNc1ccc(Br)cc(C(=O)/C=C/c2ccc(OC)cc2OC)c1=O returned proCasp3 act -11, Apaf-1 inh 22, EBNA-1 inh -2, ZTA DNA inh 4, GSTO1 counter 36* and proCasp7 act -16.
`COCCN(C(=O)CCl)C(C(=O)NC1CCCCC1)c1ccccc1C` (configuration not stated) gave proCasp3 act -9, Apaf-1 inh -7, EBNA-1 inh 0, ZTA DNA inh 4, GSTO1 counter 99* and proCasp7 act -10.
